Results: paper PMC5035717 (Cell, 2016)
Numbering of substitutions follows the chain as printed. pIC50, pKd: −log10 of the molar value. “Also recorded” adds a separate entry of the source. Read-outs that look alike come from different tables or passages of the source.

What was measured:
XSmoG84S ectodomain [1] = target: T1, XSmoG84S ectodomain (Xenopus laevis, UniProt Q98SW5, G84S); settings: read-out: IC50, competition of BODIPY-cyclopamine binding
T1 sequence (Q98SW5 35-189 G84S): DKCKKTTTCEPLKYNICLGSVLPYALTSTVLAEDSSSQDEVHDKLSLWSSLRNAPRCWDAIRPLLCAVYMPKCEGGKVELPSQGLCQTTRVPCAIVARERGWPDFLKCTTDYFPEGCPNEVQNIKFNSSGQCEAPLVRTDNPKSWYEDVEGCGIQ
Method in brief: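 Purified E. coli-expressed Xenopus Smo G84S ectodomain incubated with BODIPY-cyclopamine (5 nM) and varying concentrations of unlabeled competitor for 1 h at room temperature. Fluorescence polarization read on a plate reader and converted to anisotropy. Measured in triplicate; IC50 obtained by fitting competition curves.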

XSmo ectodomain [2] = target: T2, XSmo ectodomain (Xenopus laevis, UniProt Q98SW5); format: binding
T2 sequence (Q98SW5 35-189): T1 sequence (Q98SW5 35-189 G84S) with S50G

XSmo ectodomain [3] = target: T2, XSmo ectodomain; test: Circular dichroism; format: binding; settings: small molecule 25 μM; CD signal at 225 nm; protein alone Tm=62.1°C
XSmo ectodomain [4] = target: T2, XSmo ectodomain; test: Fluorescence polarization binding of BODIPY probes to purified XSmo ectodomain; settings: XSmo ectodomain (amino acids 35–189), probe 5 nM
Method in brief: (§1)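 Xenopus Smo CRD (aa 35–154) or ectodomain (aa 35–189; wild type or G84S) expressed in E. coli as thioredoxin-His6 fusions. Purified by Ni-NTA, glutathione redox refolding and size exclusion. Increasing protein amounts mixed with BODIPY FL probes (5 nM) in 20 mM HEPES pH 7.5, 100 mM NaCl, 1 h at room temperature. FP converted to anisotropy; triplicate; Kd from curve fitting.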

XSmoCRD = target: T3, XSmoCRD (Xenopus laevis, UniProt Q98SW5); test: Fluorescence polarization binding of BODIPY probes to purified XSmoCRD; settings: XSmoCRD (amino acids 35–154), probe 5 nM
T3 sequence (Q98SW5 35-154): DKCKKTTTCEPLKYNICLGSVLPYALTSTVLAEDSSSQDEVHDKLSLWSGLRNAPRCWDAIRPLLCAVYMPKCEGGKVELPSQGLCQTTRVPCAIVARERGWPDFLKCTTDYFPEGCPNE
Method in brief: as §1

mSmoG115S = mSmoG115S (Mus musculus, UniProt P56726, G115S); test: Hh pathway activity by qPCR for Gli1 in Smo-null cells rescued with mSmoG115S; format: cell-based
XSmoG84S ectodomain [5] = target: T1, XSmoG84S ectodomain; format: binding
Method in brief: as §1

mSmoD477G/E522K = mSmoD477G/E522K (Mus musculus, UniProt P56726, D477G/E522K); test: BODIPY-cyclopamine binding to mCherry-tagged mSmoD477G/E522K in 293T cells; settings: 50 nM
Method in brief: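 mCherry-tagged mutant mSmo transiently expressed in 293T cells. Cells washed into serum-free OptiMEM, then incubated 1 h with BODIPY-cyclopamine, with or without SANT1 competitor (10 μM). Fixed in 3.6% formaldehyde/PBS for 30 min at room temperature and washed with TBST. BODIPY and mCherry signals imaged by epifluorescence microscopy.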

[6] = test system: endogenous Smo in NIH-3T3 cells; test: Ciliary recruitment of endogenous Smo in sterol-depleted NIH-3T3 cells; format: cell-based; settings: for Recruitment of endogenous Smo to cilia: agent alone; for Rescue of Smo recruitment to cilia in response to Shh: sterols added back as MCD complexes (100 μM)
Method in brief: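 Confluent NIH-3T3 cells starved overnight in DMEM, then sterol-depleted with 1.5% MCD for 30 min. Kept in DMEM with 40 μM pravastatin throughout. Sterols added back 1 h as MCD complexes, then overnight with agents or Shh (conditioned medium from 293T cells expressing human Shh aa 1–197). Stained with anti-acetylated tubulin (1:5000) and anti-mSmo (1 μg/mL final); ciliary Smo intensity quantified automatically.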

wild-type mSmo = wild-type mSmo (Mus musculus, UniProt P56726); format: cell-based; settings: for Effect on Hh pathway activity (Gli1 mRNA): mSmo, irrespective of sterol depletion; for Activation of Hh signaling (in words): wild-type mSmo, sterols delivered as MCD complexes
mSmoΔCRD [7] = test: Ciliary localization of mSmoΔCRD in rescued Smo-null cells; format: cell-based, mouse; settings: with or without sterol depletion
Method in brief: (§2)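 Smo-null cells rescued with the mSmo construct, grown on glass coverslips. Confluent cultures starved overnight in DMEM, then sterol-depleted with 1.5% MCD in DMEM for 30 min. Later incubations with agents in DMEM plus 40 μM pravastatin. Immunofluorescence used anti-acetylated tubulin as cilia marker; ciliary Smo intensity quantified by automated image analysis, at least 300 cilia per condition.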

mSmo = mSmo (Mus musculus, UniProt P56726); test: Ciliary localization of mSmo in rescued Smo-null cells; format: cell-based; settings: with or without sterol depletion
Method in brief: as §2

mSmoΔCRD [8] = format: cell-based, mouse; settings: irrespective of sterol depletion
mSmoG115S/E164L = mSmoG115S/E164L (Mus musculus, UniProt P56726, E164L/G115S); format: cell-based
mSmoE164L = mSmoE164L (Mus musculus, UniProt P56726, E164L); test: Hh pathway activity by qPCR for Gli1 in Smo-null cells rescued with mSmoE164L; format: cell-based
mSmoG115F = mSmoG115F (Mus musculus, UniProt P56726, G115F); test: Hh pathway activity by qPCR for Gli1 in Smo-null cells rescued with mSmoG115F; format: cell-based
[9] = test system: Hh signaling in NIH-3T3 cells; test: Synergy with Shh in activating Hh signaling in NIH-3T3 cells; format: cell-based, mouse
mSmoD99A = mSmoD99A (Mus musculus, UniProt P56726, D99A); test: Hh pathway activity by qPCR for Gli1 in Smo-null cells rescued with mSmoD99A; format: cell-based

CCCCC[C@@](C)(O)[C@H]1CC[C@H]2[C@@H]3CC=C4C[C@@H](O)CC[C@]4(C)[C@H]3CC[C@@]21C [20(R)-OHC-Pent]
pIC50 (XSmoG84S ectodomain [1]): 5.26

CC1=C2C[C@H]3[C@@H](CC=C4C[C@@H](O)CC[C@@]43C)[C@@H]2CC[C@]12O[C@@H]1C[C@H](C)CN[C@H]1[C@H]2C [cyclopamine]
pIC50 (XSmo ectodomain [2]): 5.35 | Melting temperature (Tm) of XSmo ectodomain (XSmo ectodomain [3]): 66.6 °C

BODIPY-22-azacholesterol [BODIPY-22-NHC]
pKd (XSmo ectodomain [4]): 5.85 | pKd (XSmoCRD): 5.87

CC(C)CCC[C@@](C)(O)[C@H]1CC[C@H]2[C@@H]3CC=C4C[C@@H](O)CC[C@]4(C)[C@H]3CC[C@@]21C [20(R)-OHC]
Activation of Hh signaling (in words) (mSmoG115S): strongly activated

CC1=C2CC3C(CC=C4C[C@@H](O)CCC43C)C2CCC12O[C@@H]1CC(C)CN(CCNC(=O)CCCCCNC(=O)CCC3=[N+]4C(=Cc5c(C)cc(C)n5[B-]4(F)F)C=C3)C1C2C (stereo partly shown) [BODIPY-cyclopamine]
pKd (XSmo ectodomain [4]): 6.36 | pKd (XSmoG84S ectodomain [5]): 6.21 | Binding to mSmoD477G/E522K in cells (fluorescence microscopy) (mSmoD477G/E522K): does not bind | pKd (XSmoCRD): 6.41

CC(C)CCC[C@@H](C)[C@H]1CC[C@H]2[C@@H]3C(O)C=C4C[C@@H](O)CC[C@]4(C)[C@H]3CC[C@]12C (stereo partly shown) [7-hydroxycholesterol]
Recruitment of endogenous Smo to cilia [6]: inactive

Cc1nn(-c2ccccc2)c(C)c1/C=N/N1CCN(Cc2ccccc2)CC1 [SANT1]
Effect on Hh pathway activity (Gli1 mRNA) (wild-type mSmo): inhibited | Ciliary localization of mSmoΔCRD (mSmoΔCRD [7]): reduced | Ciliary localization of mSmo (mSmo): reduced | Effect on Hh pathway activity (Gli1 mRNA) (mSmoΔCRD [8]): inhibited

BODIPY-20(S)-hydroxycholesterol [BODIPY-20(S)-OHC]
pKd (XSmo ectodomain [4]): 6.86 | pKd (XSmoCRD): 6.65

CC(C)CCC[C@](C)(O)[C@H]1CC[C@H]2[C@@H]3CC=C4C[C@@H](O)CC[C@]4(C)[C@H]3CC[C@@]21C [20(S)-OHC, 20(S)-hydroxycholesterol]
pIC50 (XSmo ectodomain [2]): 5.74 | Melting temperature (Tm) of XSmo ectodomain (XSmo ectodomain [3]): 66.5 °C

CCCCCC(C)(O)[C@H]1CC[C@H]2[C@@H]3CC=C4C[C@@H](O)CC[C@]4(C)[C@H]3CC[C@]12C (stereo partly drawn) [20(S)-OHC-Pent]
Activation of Hh signaling (in words) (mSmoG115S/E164L): do not respond | Activation of Hh signaling (in words) (mSmoE164L): significantly decreases activation | Activation of Hh signaling (in words) (mSmoG115S): reduced | pIC50 (XSmoG84S ectodomain [1]): 4.36 | Activation of Hh signaling (in words) (mSmoG115F): does not activate | Synergy with Shh [9]: does not synergize | Activation of Hh signaling (in words) (mSmoD99A): do not respond

C[C@H](CCCC(C)(C)F)[C@H]1CC[C@H]2[C@@H]3CC=C4C[C@@H](O)CC[C@]4(C)[C@H]3CC[C@]12C [25F-cholesterol, 25-fluorocholesterol]
Rescue of Smo recruitment to cilia in response to Shh [6]: rescued

CC(C)CCC[C@@H](C)[C@H]1CC[C@H]2[C@@H]3CC=C4C[C@@H](O)CC[C@]4(C)[C@H]3CC[C@]12C [cholesterol]
Synergy with Shh (wild-type mSmo; Smo-null cells rescued with wild type mSmo, sterols 5 μM as MCD complexes): synergizes | Rescue of mSmo activation by Shh after sterol depletion (wild-type mSmo; add-back 100 μM MCD complex): rescues | Activation of Hh signaling (in words) (wild-type mSmo): activate | Activation of Hh signaling (in words) (wild-type mSmo; listed as Cholesterol): activates Hh signaling | pIC50 (XSmo ectodomain [2]): 5.62 | Activation of Hh signaling (in words) (mSmoG115S/E164L): activate | Melting temperature (Tm) of XSmo ectodomain (XSmo ectodomain [3]): 65.3 °C | Activation of Hh signaling (in words) (mSmoG115S): activate | Activation of Hh signaling (in words) (mSmoG115F): responds | Synergy with Shh [9]: synergizes | Activation of Hh signaling (in words) (mSmoD99A): defective | Rescue of Smo recruitment to cilia in response to Shh [6]: rescued

CC(C)CCC[C@@H](C)[C@H]1CC[C@H]2[C@@H]3CC[C@H]4C[C@@H](O)CC[C@]4(C)[C@H]3CC[C@]12C [cholestanol]
Activation of Hh signaling (in words) (wild-type mSmo): inactive | Binding to XSmo ectodomain (in words) (XSmo ectodomain [2]; competition of BODIPY-cyclopamine): inactive; also recorded: does not bind | Melting temperature (Tm) of XSmo ectodomain (XSmo ectodomain [3]): 62.9 °C

CNC1CCC(N(Cc2cccc(-c3ccncc3)c2)C(=O)c2sc3ccccc3c2Cl)CC1 (stereo not shown) [SAG]
Effect on Hh pathway activity (Gli1 mRNA) (wild-type mSmo): activated | Ciliary localization of mSmoΔCRD (mSmoΔCRD [7]): accumulate in cilia | Ciliary localization of mSmo (mSmo): accumulate in cilia | Effect on Hh pathway activity (Gli1 mRNA) (mSmoΔCRD [8]): activated | Activation of Hh signaling (in words) (mSmoD99A): robust activation | Recruitment of endogenous Smo to cilia [6]: strongly recruit

C[C@H](CCCC(F)(C(F)(F)F)C(F)(F)F)[C@H]1CC[C@H]2[C@@H]3CC=C4C[C@@H](O)CC[C@]4(C)[C@H]3CC[C@]12C [F7-cholesterol]
Rescue of Smo recruitment to cilia in response to Shh [6]: rescued
